# A selection: hits, their analogues and other compounds. The true share with any hit is near 1.9%.
# DENV2 CPE = DENV2-induced cell death inhibition; hit rate 1.7% among 350,000; CPE inhibition, % at 9.99 µM; DENV2-infected cells, cytopathic effect rescue, plate reader; in the data active = CPE inhibition above about 20%, passing the limit was not always enough; inconclusive = no clear call, values can overlap the other calls; tested in BHK-21 cells;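 also: 0% = median of neutral control wells and 100% = median of positive control wells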
# F508del corr = CFTR F508del correction in bronchial cells; CFBE cells, YFP halide quenching; stimulated with forskolin plus potentiator P3; % fluorescence drop versus neutral controls; activity (quench increase), % at 7.58 µM; hit rate 0.36% among 350,000; AID 720511;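 active = mean added fluorescence quench of at least 8% versus neutral control, with both replicates also reaching 8%; inconclusive = only one of the mean or replicate conditions met; inactive = mean below 8% and not both replicates reaching 8%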;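 also: cells transiently co-express mutant CFTR-F508del with the halide-sensitive YFP; corrector assay measuring rescue of mutant channel to the surface after 24 h compound exposure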
# PGC1a acetyl inh = lowers PGC1a acetylation signal in U2OS cells. AlphaScreen anti-acetyl-lysine; with virally co-expressed GCN5 acetyltransferase. hit rate 0.17% among 350,000. AID 651687. inhibition, % at 15.6 µM;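 active = every replicate shows inhibition of at least 40%; inconclusive = mean inhibition at least 40% but some replicate below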;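 also: 0% = neutral control wells and 100% = positive control wells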
# FN deposit inh = fibronectin deposition inhibition. hit rate 0.086% among 350,000. AH1F fibroblasts, Alexa488-fibronectin deposition fluorescence, overnight. AID 743247. inhibition, % at 12.6 µM;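 active = mean inhibition across replicates of 30% or more, regardless of how many single replicates reach that level; inconclusive = mean under 30% yet at least half of replicates reach 30%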;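 also: positive control wells lacked labelled fibronectin entirely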
#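 Assay system: AH1F fibroblast monolayer, labelled fibronectin deposition. Amount: 10000 cells per well. Also added: labelled fibronectin 24 nM. Compound: single-point pinned compound. Incubation: cell attachment 1 h, compound and FN exposure overnight. Detection: fluorescence after three HBSS washes, excitation 485 nm, emission 525 nm. Read-out: inhibition of fibronectin deposition signal.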
# Cneo AK release = causes C. neoformans cell lysis | adenylate kinase release luminescence, 4 h; normalised: neutral wells 0, clomiphene wells 100 | hit rate 0.2% among 360,000 | AID 651654 | lysis activity, % at 15 µM;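 active = mean lysis activity across replicates of at least 80%, whatever share of replicates individually reach that level; inactive = mean lysis activity below 80%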
#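 Assay system: Cryptococcus neoformans yeast cells / Dosing: single-point compound dose / Timing: 4 h at 37 °C static, read 1 h later / Measured by: luminescence of released adenylate kinase using an AK detection reagent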
# XiGFP reactiv = activators of X-chromosome reactivation in mouse fibroblasts; XiGFP mouse fibroblasts, % GFP-positive cells imaging, 3 d; cells co-treated with 5-aza-dC sensitizer; scaled so ellipticine positive control = 100%; activation, % at 7.58 µM; hit rate 0.055% among 360,000; AID 743238;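 active = mean normalized replicate activation at least 10% and every replicate at or above 10%; inconclusive = only one of the two criteria met; inactive = mean below 10% and not all replicates reach 10%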;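 also: 0% = median of on-plate neutral control wells and 100% = ellipticine 6 µM median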
#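 Material: XiGFP fibroblasts, SV40-immortalized; Buffer or medium: DMEM containing 5-aza-dC; Compound dosing: single point; Times: 3 days compound exposure.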
# Starred values were filed as active, the others as inactive; ? = inconclusive; · = not tested or not shown; ! = repeats disagree.
SMILES,DENV2 CPE,F508del corr,PGC1a acetyl inh,FN deposit inh,Cneo AK release,XiGFP reactiv
Cc1noc(C)c1NC(=O)Nc1ccc2c(c1)C(=O)N([C@H](C)CO)C[C@H](C)[C@@H](CN(C)S(=O)(=O)c1ccc(Cl)cc1)OCCCC[C@H](C)O2,-2,1,-6,1,-1,0
COc1ccc(NC(=O)Nc2ccc3c(c2)C(=O)N([C@H](C)CO)C[C@H](C)[C@H](CN(C)C(=O)Cc2ccccc2)OCCCC[C@H](C)O3)cc1,-10,4,0,·,101*,0
COc1ccc(NC(=O)N(C)C[C@H]2OCCCC[C@@H](C)Oc3ccc(NS(C)(=O)=O)cc3C(=O)N([C@H](C)CO)C[C@H]2C)cc1,95*,2,9,·,0,0
CCOC(=O)c1ccc(Nc2ncnc3ccc(C)cc23)cc1,·,·,-4,·,-1,·
CC(=O)NC(c1cc(Cl)c2cccnc2c1O)C(C)C (configuration not stated),42*,3,36,-9,1,2
C[C@@H]1CCCCO[C@H](CN(C)Cc2ccncc2)[C@@H](C)CN([C@@H](C)CO)C(=O)c2cc(NC(=O)CCC(F)(F)F)ccc2O1,0,-3,-6,·,0,0
COc1cccc(NC(=O)CN(C)C(=O)Cc2ccc3c(c2)OCCO3)c1,42*,1,·,3,-2,0
N#Cc1ccc(-c2ccc([C@H]3[C@H](CO)N4CCCCN(S(=O)(=O)c5ccccc5)C[C@@H]34)cc2)cc1,34*,2,2,·,-1,0
Cc1c(Cl)cccc1N1C(=O)c2ccccc2C1=O,·,·,2,-3,-2,·
O=S(=O)(c1ccc(F)cc1)N1CCN(CC(O)COCc2ccccc2)CC1 (configuration not stated),15,4,·,1,1,0
COC(=O)c1c(NC(=O)C(Cl)Cl)sc2c1C(C(=O)OC)CC2 (configuration not stated),122*,0,·,18,·,0
Cc1cc(C)cc(N(CC(=O)NCc2ccco2)S(=O)(=O)c2c(C)noc2C)c1,41*,-3,5,-4,0,0
COc1ccc(CN(C)C[C@H]2OCCCC[C@@H](C)Oc3ccc(NC(=O)Cc4ccccc4)cc3C(=O)N([C@@H](C)CO)C[C@@H]2C)cc1,?,-2,-9,·,0,1
O=C(NC[C@H]1N[C@H](CO)[C@H]1c1ccccc1)c1ccccc1F,23*,0,4,-1,0,0
C[C@H]1CN([C@@H](C)CO)C(=O)Cc2cc(NS(=O)(=O)c3ccc(F)cc3)ccc2O[C@@H]1CN(C)C(=O)Nc1ccccc1,62*,-2,-5,·,-3,0
CC(=NNC(=S)N1CCCCC1)c1ccccn1,0,6,·,-7,·,3
CCC(=O)N1CC2(C1)CN(C(=O)CN1CCOCC1)[C@H](CO)c1[nH]c3cc(OC)ccc3c12,30*,0,-4,·,·,0
COc1ccc(S(=O)(=O)Cc2ccc(C(=O)NC3CCC(C)CC3)o2)cc1 (configuration not stated),-1,0,·,-1,-2,0
COc1ccc(S(=O)(=O)N2CCCCN3[C@H](CO)[C@H](c4ccc(C5=CCCC5)cc4)[C@@H]3C2)cc1,141*,1,0,·,-1,0
COCCNC(=O)[C@@H]1[C@@H](CO)[C@@H]2Cn3c(ccc(-c4ccccc4F)c3=O)[C@@H]2N1C(=O)C1CCC1,-6,0,·,·,·,0
C=CC(C)(O)CCC=C(C)C (configuration not stated),101*,0,-10,·,3,·
O=C(c1ccc(Cl)cc1)C(CN1CCCC1)c1ccccc1 (configuration not stated),-17,-16,·,53*,0,0
C[C@@H]1CN([C@H](C)CO)C(=O)c2cc(NS(=O)(=O)c3ccc(F)cc3)ccc2O[C@@H](C)CCCCO[C@H]1CN(C)C(=O)Nc1ccc(F)cc1,-11,0,31,-7,-1,0
CC(C)NC(=O)N1CCCCN2[C@H](CO)[C@H](c3ccc(C#CC4CC4)cc3)[C@H]2C1,66*,1,0,·,0,0
CCCc1cc(CNC(=O)C2CCC(=O)N(CCc3cccc(F)c3)C2)on1 (configuration not stated),55*,3,-3,-9,1,0
SMILES,DENV2 CPE,F508del corr,PGC1a acetyl inh,FN deposit inh,Cneo AK release,XiGFP reactiv
Cc1cc(C(=O)Nc2cccc3c2O[C@H](CN(C)Cc2ccc(C(=O)O)cc2)[C@@H](C)CN([C@H](C)CO)C3=O)n(C)n1,17,-1,-4,·,1,-1
COc1cccc(S(=O)(=O)N(C)C[C@@H]2Oc3ncc(-c4cccc(F)c4)cc3C(=O)N([C@H](C)CO)C[C@@H]2C)c1,0,-1,16,·,112*,-1
O=S(=O)(NC[C@@H]1[C@@H](c2ccccc2)[C@H](CO)N1CC1CC1)c1ccccc1,14,4,-4,1,107*,0
CC(=O)Nc1ccc(NC(=O)C2CCCN2C(=O)Nc2cccc(F)c2)cc1 (configuration not stated),8,2,·,0,1,0
CC(=O)N1CC2(C1)[C@@H](c1ccccc1)[C@@H](CO)N2CC1CCOCC1,22*,0,1,·,·,0
CC(C)(C)c1ccc(C(=O)OCC(=O)Nc2sc3c(c2C#N)CCC3)cc1,99*,-2,·,-5,3,0
CO[C@H]1CN(C)C(=O)c2ccc(NC(=O)NC(C)C)cc2OC[C@H](C)N(Cc2ccc(-c3ccccn3)cc2)C[C@H]1C,68*,3,2,3,2,0
COc1cccc(NC(=O)Nc2ccc3c(c2)C(=O)N(C)[C@H]2CC[C@@H](CC(=O)O)O[C@H]2CO3)c1,?,1,-6,11,-4,0
COc1cccc(Cn2c(NCc3cccnc3)nc3c2c(=O)n(C)c(=O)n3C)c1,·,·,71*,·,·,·
COc1cccc2c1C(=O)c1c(O)c3c(c(O)c1C2=O)C[C@@](O)(C(=O)CO)C[C@@H]3O[C@H]1C[C@H](N)[C@H](O)[C@H](C)O1,-2,31*,-19,-1,1,3
COc1ccc(NC(=O)COC(=O)c2c(C)noc2C)cc1Cl,39*,-3,-28,5,0,0
